Assay [1] concerns P388. As to the kind of experiment: Antitumor activity against P388 leukemia at dose range of 1.56-25 mg/kg on day 1, activity expressed as maximum tolerated dose. It counts as functional, Mus musculus.
In assay [2] the test system is L1210. As to the kind of experiment: Percent of L1210 cells in the G2+M phase of the cell cycle at a compound concentration of 0.1 uM. It counts as functional, Mus musculus. In a few lines: (§1)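 L1210 cells (2.5 × 10⁵ cells/mL) were incubated for 21 h with compound at the stated concentration. Flow cytometry was run on 10⁴ cells per sample, and the percentage of cells in G2+M was recorded.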

Assay [3] can be described thus: Median survival time of treated animals/median survival time of control animals; ranges from 126-159. It counts as functional. In a few lines:
(§2)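 A549 human lung tumour cells were implanted orthotopically, 10⁶ cells through the chest wall into the left pleural space of anaesthetised BALB/C nude mice. Once tumours were established, drug was given iv on days 14, 21 and 28 after tumour cell injection. The endpoint was life span, expressed as T/C (%) = median survival time of treated/control × 100. MTD was the dose causing no toxic death and/or no weight loss >20%.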

The test system of assay [4] is A549. Nature of the assay: Antitumor activity against A549 non small cell carcinoma at dose range of 1.56-6.25 mg/kg on day 14, 21, 28; activity expressed as maximum tolerated dose. It counts as functional, Homo sapiens. The essentials:
as §2

Assay [5] addresses DNA topoisomerase II (Homo sapiens) (UniProt P11388+Q02880). As to the kind of experiment: Inhibition of human DNA Topoisomerase II mediated DNA cleavage through the stabilization of transient DAN/topoisomerase II cleavage complex. The format is protein assay. In a few lines: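 Supercoiled pBS DNA (0.1 μg) preincubated 15 min at 30 °C with drug at 50 μM in 50 mM Tris-HCl pH 7.5, 1 mM ATP, 120 mM KCl, 10 mM MgCl2, 0.5 mM DTT, 0.1 mM EDTA, BSA. Two units human topo II added, 30 min at 30 °C. SDS/proteinase K digestion 30 min at 55 °C. 1% agarose gel with ethidium bromide; linear DNA percentage read, mean of three independent experiments.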

Assay [6] has as its system P388. Nature of the assay: Evaluated for long-term survivors scored at day 60; 0/6. It counts as functional, Mus musculus.
Assay [7] deals with L1210. As to the kind of experiment: Inhibitory concentration required to reduce 50 percent L1210 cell growth. To be noted: Mus musculus. It counts as functional, cell-based. The essentials:
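L1210 cells were grown in RPMI 1640 with 10% fetal calf serum, 2 mM glutamine, antibiotics and 10 mM HEPES (pH 7.4). Cells were exposed to compound for 48 h. MTT was then added for 4 h at 37 °C, and formazan was dissolved in DMSO and read at 540 nm. IC50 is the concentration reducing OD by 50%, from linear regression on the linear part of the curve. Triplicate.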

Assay [8] has as its system P388. As to the kind of experiment: Median survival time of treated animals/median survival time of control animals. It counts as functional, Mus musculus.
For assay [9], the system named is L1210. Nature of the assay: Percent of L1210 cells in the G2+M phase of the cell cycle at a compound concentration of 1 uM. The format is functional, Mus musculus. The essentials:
as §1

Assay [10] has as its system L1210. As to the kind of experiment: Percent of L1210 cells in the G2+M phase of the cell cycle at a compound concentration of 5 uM; Toxic at 10 uM. The format is functional, Mus musculus. The essentials: as §1
The test system of assay [11] is P388. Nature of the assay: Antitumor activity against P388 leukemia at dose range of 12.5-200 mg/kg on day 1, activity expressed as maximum tolerated dose. The format is functional, Mus musculus.
Assay [12] has as its system A549. As to the kind of experiment: Antitumor activity against A549 non small cell carcinoma at dose range of 6.25-25 mg/kg on day 14, 21, 28; activity expressed as maximum tolerated dose. It counts as functional, Homo sapiens. In a few lines: as §2
Assay [13] relates to L1210. As to the kind of experiment: Percent of L1210 cells in the G2+M phase of the cell cycle at a compound concentration of 0.25 uM. The format is functional, Mus musculus. The essentials: as §1
For assay [14], the system named is L1210. Nature of the assay: Percent of L1210 cells in the G2+M phase of the cell cycle at a compound concentration of 25 uM. It counts as functional, Mus musculus. The essentials: as §1
Assay [15] relates to L1210. As to the kind of experiment: Percent of L1210 cells in the G2+M phase of the cell cycle at a compound concentration of 2.5 uM. It counts as functional, Mus musculus. In a few lines:
as §1

Assay [16] deals with L1210. Nature of the assay: Percent of L1210 cells in the G2+M phase of the cell cycle at a compound concentration of 0.5 uM. The format is functional, Mus musculus. In a few lines:
as §1

The test system of assay [17] is L1210. Nature of the assay: Percent of L1210 cells in the G2+M phase of the cell cycle at a compound concentration of 50 uM. The format is functional, Mus musculus. The essentials:
as §1

The subject of assay [18] is A549. As to the kind of experiment: Antitumor activity against A549 non small cell carcinoma at dose range of 25-100 mg/kg on day 14, 21, 28; activity expressed as maximum tolerated dose. It counts as functional, Homo sapiens. The essentials:
as §2

The test system of another assay is NCI-H69. Nature of the assay: […] antiproliferative activity against NCI-H69 cell line. The format is functional. The note with it: Homo sapiens.
Assay [19] deals with L1210. Nature of the assay: Percent of L1210 cells in the G2+M phase of the cell cycle at a compound concentration of 0.2 uM. The format is functional, Mus musculus. In a few lines: as §1
Assay [20] deals with P388. Nature of the assay: Antitumor activity against P388 leukemia at dose range of 6.25-100 mg/kg on day 1, activity expressed as maximum tolerated dose. The format is functional, Mus musculus.
For another assay, the system named is DU-145. Nature of the assay: […] antiproliferative activity against DU-145 cell line. The note with it: Homo sapiens. It counts as functional.
For assay [21], the system named is P388. Nature of the assay: […] antiproliferative activity against P388 cell line. It counts as functional. To be noted: Mus musculus.
The test system of a further assay is MDA-MB-231. As to the kind of experiment: […] antiproliferative activity against MDA-MB-231 cell line. It counts as functional. To be noted: Homo sapiens.
The next assay deals with K562. Nature of the assay: […] antiproliferative activity against K-562 cell line. The format is functional. To be noted: Homo sapiens.
For the next assay, the system named is IGROV-1. As to the kind of experiment: […] antiproliferative activity against IGROV1 cell line. It counts as functional. The note with it: Homo sapiens.
In the next assay the test system is A-431. Nature of the assay: […] antiproliferative activity against A431 cell line. The format is functional. To be noted: Homo sapiens.
In a further assay the test system is SK-N-MC. As to the kind of experiment: […] antiproliferative activity against SK-N-MC cell line. The format is functional. To be noted: Homo sapiens.
A further assay deals with HT-29. Nature of the assay: […] antiproliferative activity against HT-29 cell line. The format is functional. To be noted: Homo sapiens.
Assay [22] relates to L1210. Nature of the assay: […] antiproliferative activity against L1210 cell line. It counts as functional. The note with it: Mus musculus.
The subject of assay [23] is A549. As to the kind of experiment: […] antiproliferative activity against A549 cell line. The format is functional. The note with it: Homo sapiens.

This is an account of results in ChEMBL document CHEMBL1149329, “Synthesis and biological activity of sulfonamide derivatives of epipodophyllotoxin” (J Med Chem, 2004).

By T/C is commonly meant the result in the treated group divided by that in the control group, in per cent. As usually defined, the IC50 is the concentration that inhibits the measured activity by half. Read a high IC50 as weaker potency.

Several values for one entry are separate records, joined by “and”; a condition that tells them apart may be missing. Equal entries are not always repeated.

For `COc1cc([C@@H]2c3cc4c(cc3[C@@H](NS(=O)(=O)N3CCN(C)CC3)[C@H]3COC(=O)[C@H]23)OCO4)cc(OC)c1O`, the MTD in the assay on P388 [1] stood at 12.5; in the assay on A549 [4], 6.25. This compound also registered an Effect in the assay with L1210 [2] of 84%. In addition, the T/C in assay [3] is listed as 159%; in the assay on P388 [8], 229%. The same compound showed an Activity in assay [5] of 45. In addition, in the assay on P388 [6], the LTS was found to be 0. The compound also returned an IC50 with L1210 [7] of 48 nM.
In the assay on L1210 [9], `CCCCCCCCS(=O)(=O)N[C@@H]1c2cc3c(cc2[C@@H](c2cc(OC)c(O)c(OC)c2)[C@H]2C(=O)OC[C@@H]21)OCO3` showed an Effect of 76%. Besides, in assay [5], the Activity came out at 35. The compound also displayed an IC50 with L1210 [7] of 250 nM.
Take `COc1cc([C@@H]2c3cc4c(cc3[C@@H](NS(=O)(=O)c3c(F)c(F)c(F)c(F)c3F)[C@H]3COC(=O)[C@H]23)OCO4)cc(OC)c1O`: the Effect in the assay on L1210 [10] turned out to be 52%. In [5], this compound displayed an Activity of 0. Further, the IC50 in the assay with L1210 [7] came to 1000 nM.
Regarding `COc1cc([C@@H]2c3cc4c(cc3[C@@H](NS(=O)(=O)N(C)C)[C@H]3COC(=O)[C@H]23)OCO4)cc(OC)c1O`, the MTD in the assay on P388 [11] is reported as 100; in the assay on A549 [12], 6.25. Also, the Activity in assay [5] stood at 44. This compound yielded an LTS in the assay on P388 [6] of 0. The same compound came in with an IC50 in the assay on L1210 [7] of 37 nM. Moreover, the T/C with P388 [8] is 192% and 133%. Besides, the Effect in the assay on L1210 [13] came to 66%.
In the assay with L1210 [14], `CCCCCCCCCCCCCCCCS(=O)(=O)N[C@@H]1c2cc3c(cc2[C@@H](c2cc(OC)c(O)c(OC)c2)[C@H]2C(=O)OC[C@@H]21)OCO3` displayed an Effect of 73%. In addition, the Activity in assay [5] turned out to be 0. In the assay on L1210 [7], this compound showed a concentration for half-maximal inhibition (IC50) of 5500 nM.
Regarding `COc1cc([C@@H]2c3cc4c(cc3[C@@H](NS(=O)(=O)c3ccc(S(C)(=O)=O)cc3)[C@H]3COC(=O)[C@H]23)OCO4)cc(OC)c1O`, in the assay with L1210 [15], the Effect is listed as 75%. Besides, the Activity in assay [5] was found to be 10. The same compound displayed an IC50 in the assay on L1210 [7] of 550 nM.
In the case of `COc1cc([C@@H]2c3cc4c(cc3[C@@H](NS(=O)(=O)N3CCCCC3)[C@H]3COC(=O)[C@H]23)OCO4)cc(OC)c1O`, in the assay on L1210 [16], the Effect was 77%. Also, the MTD in the assay on P388 [11] is 200. The Activity in assay [5] was 34. The compound also showed an LTS with P388 [6] of 0. This compound showed an IC50 with L1210 [7] of 120 nM. For the same compound, in the assay with P388 [8], the T/C is given as 121%.
For the compound `COc1cc([C@@H]2c3cc4c(cc3[C@@H](N)[C@H]3COC(=O)[C@H]23)OCO4)cc(OC)c1O`, in the assay on L1210 [15], the Effect is listed as 57%. The Activity in assay [5] turned out to be 0. In addition, in the assay with L1210 [7], the IC50 turned out to be 630 nM.
In turn, `COc1cc([C@@H]2c3cc4c(cc3[C@@H](NS(=O)(=O)CCCN)[C@H]3COC(=O)[C@H]23)OCO4)cc(OC)c1O` returned an Effect in the assay with L1210 [17] of 75%. Further, in assay [5], the Activity amounted to 45. Further, the IC50 with L1210 [7] was 2500 nM.
For `COc1cc([C@@H]2c3cc4c(cc3[C@@H](NS(=O)(=O)N3CCOCC3)[C@H]3COC(=O)[C@H]23)OCO4)cc(OC)c1O`, the MTD amounted to 50 in the assay with A549 [18] and 200 in the assay on P388 [11]. This compound also displayed an Activity in assay [5] of 31. Also, the LTS in the assay with P388 [6] was determined as 0. Further, the IC50 in the assay with L1210 [7] worked out at 100 nM. Moreover, the T/C with P388 [8] was 235% and 155%. In the assay on L1210 [13], the Effect came to 76%.
Take `CCCCS(=O)(=O)N[C@@H]1c2cc3c(cc2[C@@H](c2cc(OC)c(O)c(OC)c2)[C@H]2C(=O)OC[C@@H]21)OCO3`: the IC50 in the assay with NCI-H69 was found to be 316 nM; in the assay on DU-145, 304 nM; in the assay on P388 [21], 16.1 nM; in the assay with MDA-MB-231 it was 69.2 nM; in the assay with K562, 139 nM; in the assay with IGROV-1, 61.4 nM. Also, the IC50 with A-431 came to 142 nM; in the assay with L1210 [7], 33 nM; in the assay with SK-N-MC it was 85.7 nM; in the assay on HT-29, 237 nM; in the assay on L1210 [22] it was 33.5 nM; with A549 [23], 62.6 nM. The same compound had an Effect in the assay with L1210 [19] of 75%. Moreover, the MTD came out at 100 in the assay on P388 [20] and 50 in the assay with A549 [18]. Moreover, the Activity in assay [5] stood at 10. In the assay on P388 [6], this compound displayed an LTS of 0. In the assay with P388 [8], the T/C is 161% and 105%.
